Screening data: PubChem BioAssay, SRMLSC
Fibroblast inh = blocks proliferation of human lung fibroblasts; viability, % at 10 µM; LL 47 human lung fibroblast viability, ATP luminescence; stronger effect = lower value; AID 719; 85,000 tested, 1.1% active;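 active = viability at or below 50% in the single dose screen; inactive = viability above 50%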;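 also: compound exposure lasted 72 h before the ATP readout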
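Test system: LL 47 human lung fibroblasts / Quantity: 1,150 cells in each well / Medium: IMEM growth medium with 15% fetal bovine serum / Incubation: 72 h compound exposure at 37 °C after overnight plating / Detection: CellTiter-Glo luminescence measuring cellular ATP / Read-out: % viability versus median cells-only luminescence / Benchmarks: cell-only wells, no compound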
H69AR inhibit = blocks growth of human H69AR lung tumor cells; H69AR lung tumor viability, ATP luminescence, 72 h; stronger effect = lower value; viability, % at 10 µM; 85,000 tested, 6% active; AID 598;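 active = viability at or below 40%; inactive = viability above 40%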;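 also: multidrug resistant small cell line overexpressing MRP-1 efflux transporter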
HCT116 bCat-KO = beta-catenin-lacking colon tumor cell growth suppression; HCT116 beta-catenin knockout viability, CellTiter-Glo, 60 h; stronger effect = lower value; viability, % at 10 µM; 140,000 tested, 1.5% active;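 active = viability at or under a set limit, the compound median less 4 SD, cut at about 6% in these data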
HUVEC prolif 384 = human endothelial cell proliferation inhibition; HUVEC proliferation, CellTiter-Glo luminescence, 72 h; stronger effect = lower value; viability, % at 10 µM (by protocol); 86,000 tested, 1.1% active;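 active = viability at or below 30%; inactive = viability above 30%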
PTEN del growth = PTEN-deleted cell growth suppression; HCT116 PTEN-null viability, CellTiter-Glo, 60 h; stronger effect = lower value; viability, % at 10 µM; 140,000 tested, 1.2% active; AID 827;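 active = viability at or below a set limit, 4 SD under the median of all tested compounds, cut at about 3.7% in these data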;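 also: PTEN knockout HCT116 line with beta catenin targeted HCT116 as companion control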
Hits are given with their value; 0 = inactive; - = not tested or not shown. The entries come from a sample that favours hits as a whole.

SMILES | Fibroblast inh | H69AR inhibit | HCT116 bCat-KO | HUVEC prolif 384 | PTEN del growth
CCC(C)Nc1c2c(nc3c(-c4ccccc4)c(C)nn13)CCC2 (stereo not drawn) | 0 | 30 | 0 | 0 | 0
CC1CN(S(=O)(=O)c2cccc(C(=O)OCC(=O)Nc3ccc4c(c3)OCO4)c2)CC(C)O1 (stereo not drawn) | 0 | 1.0 | 0 | 0 | 0
CCC(C)NC(=O)C1CCCN(c2nc(C)cc(OC)n2)C1 (stereo not drawn) | 0 | 0 | 0 | 0 | 0
CCCC(=O)Nc1sc2c(c1C#N)CC(C)(C)NC2(C)C | 0 | 0 | 0 | 0 | 0
CSCCC(NS(=O)(=O)c1ccc(Cl)cc1)C(=O)OCC(=O)NC12CC3CC(CC(C3)C1)C2 (stereo not drawn) | 0 | 0 | 0 | 0 | 0
COc1ccc(CSC(=N)N)cc1[N+](=O)[O-] | 0 | 0 | 0 | 0 | 0
Cc1ccc(Cl)cc1NC(=O)COC(=O)CC1CC2CCC1C2 (stereo not drawn) | - | - | 0 | - | 0
COc1ccc2cc3cc(C(=O)Nc4ccc5c(c4)OCCO5)oc3nc2c1 | 0 | 39.7 | 0 | 26.2 | 0
O=C(CCn1c(=O)oc2ccccc21)N1CCN(c2ccccc2Cl)CC1 | 0 | 18 | 0 | 0 | 0
CCCCOc1ccccc1C1CC(=O)NC2=C1C(=O)CCC2 (stereo not drawn) | 48 | 28 | 0 | 0 | 0
CCCOC(=O)c1ccc(NC(=O)/C=C/c2cccs2)cc1 | - | - | 0 | - | 0
Cc1ccc(-c2[nH]nc(N)c2N=Nc2cccc(Cl)c2C)cc1 | - | - | 0 | - | 0
CC(C)Cn1cnc2c(c(-c3ccccc3)c(-c3ccccc3)n2Cc2ccco2)c1=N | 3.1 | 1.1 | 2.8 | 2.5 | 3.0
Cc1nnc(NC(=O)Cc2cccs2)s1 | 0 | 0 | 0 | 0 | 0
COc1ccc(C(=O)Nc2nnc(-c3ccccc3)o2)cc1OC | 0 | 33 | 0 | 0 | 0
COc1cc(/C=N\n2cnnc2)ccc1OCC(=O)Nc1ccc(C)cc1 | 0 | 0 | 0 | 0 | 0
N/C(CN1CCCC1=O)=N\OC(=O)c1ccccc1Cl | - | - | 0 | - | 0
CC(C)c1ccc(NC(=S)NN(c2ccccc2)c2ccccc2)cc1 | - | - | 0 | - | 0
CCN1CCN(c2cc(C)c3cc(NC(=O)c4ccc(OC)c(OC)c4)ccc3n2)CC1 | 42 | 19 | 0 | 0 | 0
O=C(CN1CCN(S(=O)(=O)c2ccc(F)cc2)CC1)Nc1ccc2c(c1)OCO2 | 48.4 | 0 | 0 | 0 | 0
NS(=O)(=O)c1ccc(S(=O)(=O)N2CCCC2)cc1 | 0 | 0 | 0 | 0 | 0
CCCSc1nc(SCC(=O)NCc2ccccc2)c2c3c(sc2n1)COC(C)(C)C3 | 0 | 0 | 0 | 0 | 0
CCn1ncc(Br)c1C(=O)Nc1ccc(C(=O)OC(C)C)cc1 | 0 | 0 | 0 | 0 | 0
COc1ccc(C(=O)/C=C/c2ccc(F)cc2)c(OC(=O)c2ccc([N+](=O)[O-])cc2)c1 | - | - | 0 | - | 3.3
O=C(CN1C(=O)NC2(CCCCC2)C1=O)Nc1ccc(S(=O)(=O)N2CCOCC2)cc1 | 0 | 0 | 0 | 0 | 0
SMILES | Fibroblast inh | H69AR inhibit | HCT116 bCat-KO | HUVEC prolif 384 | PTEN del growth
Cc1cc(Cl)ccc1N=c1ssnc1Cl | 0 | 2.2 | 0 | 0 | 0
COC(=O)c1cccc(NS(=O)(=O)c2ccc(OC)cc2)c1C | 0 | 23 | 0 | 0 | 0
O=S(=O)(c1cc(C(F)(F)F)ccc1Cl)N1CCCCCC1 | 0 | 0 | 0 | 0 | 0
COc1ccc(C2NC(C(=O)O)Cc3c2[nH]c2ccccc32)cc1OC (stereo not drawn) | 0 | 0 | 0 | 0 | 0
Nc1nnnn1/N=C/C(Br)=C/c1ccccc1 | - | 0.9 | 0 | 0 | 3.2
COC(=O)c1cn(N(C)c2ncc(C(F)(F)F)cc2Cl)c(=O)c2ccccc12 | 0 | 0 | 0 | 0 | 0
COc1ccc(C)cc1NC(=O)CN(Cc1nnc(-c2ccc(Cl)cc2)o1)C1CCCC1 | 0 | 2.4 | 0 | 0 | 0
COc1ccc(OCC(=O)N2CCN(C(=O)COc3ccc(Br)cc3)CC2)cc1 | 0 | 28 | 0 | 0 | 0
O=c1c2ccccc2sn1-c1ccc(S(=O)(=O)N2CCCCC2)cc1 | 37 | 0 | - | 0 | -
CCOC(=O)Nc1sc2c(c1C#N)CCC(C)C2 (stereo not drawn) | 0 | 0 | 0 | 0 | 0
COc1ccc(-c2cc(C(=O)NCCc3ccccc3)no2)cc1OC | 0 | 0 | 0 | 0 | 0
O=C1CCc2cc(S(=O)(=O)N3CCC(C(=O)NC4CCCCCCC4)CC3)ccc2N1 | 0 | 0 | 0 | 0 | 0
O=C(c1ccccc1)c1coc2ccc(O)c(Cl)c12 | 0 | 0 | 0 | 0 | 0
Oc1ccc(Br)cc1-c1cc(-c2ccccc2)n[nH]1 | 0 | 6.3 | 0 | 27 | 0
CSc1ccc(-c2nnn(Cc3ccc(C)cc3)n2)cc1 | 0 | 0 | 0 | 0 | 0
CCc1nc(N2CCCC(C)C2)c2oc3ccccc3c2n1 (stereo not drawn) | 0 | 0 | 0 | 0 | 0
CCOC(=O)C(C(=O)OCC)C(C(=O)OCC)N1CCOCC1 (stereo not drawn) | 1.9 | 0.7 | 1.2 | 2.9 | 1.7
CCn1c(SCC(=O)N/N=C/c2ccc(OC)c(OC)c2)nc2ccccc21 | - | - | 0 | - | 0
Cc1nc(SCc2nc3ccccc3[nH]2)c2oc3ccccc3c2n1 | 0 | 0 | 0 | 0 | 0
N#Cc1ccsc1NC(=O)CSc1ncn[nH]1 | 0 | 0 | 0 | 0 | 0
CC(=O)C(Sc1ncnc2c1nnn2-c1ccc(F)cc1)C(=O)N(C)C (stereo not drawn) | 0 | 12 | 0 | 0 | 0
COc1ccc(C2CC(C(F)(F)F)n3nc(C(=O)Nc4c(C)n(C)n(-c5ccccc5)c4=O)c(Cl)c3N2)cc1 (stereo not drawn) | - | - | 0 | - | 0
CCOc1ccc(CNc2ccc(N3CCCC3)cc2)cc1 | 0 | 1.8 | 4.5 | 0 | 0
COc1ccc(N=C2S/C(=C\c3ccc(N4CCOCC4)o3)C(=O)N2CCc2c[nH]c3ccccc23)cc1 | - | - | 1.9 | - | 1.6
CCOC(=O)c1c(C)[nH]c(C(=O)CSc2nnc(-c3cccs3)n2Cc2ccccc2)c1C | 0 | 4.9 | 0 | 0 | 0
SMILES | Fibroblast inh | H69AR inhibit | HCT116 bCat-KO | HUVEC prolif 384 | PTEN del growth
COc1ccc(-c2nc(-c3ccc(NC(=O)c4ccc(Br)o4)cc3)no2)cc1OC | 0 | 3.5 | 0 | 0 | 0
COCCCNC(=O)CCN1C(=O)COc2ccccc21 | 0 | 0 | 0 | 0 | 0
O=C(Nc1cccc(F)c1)c1c(F)c(F)c(F)c(F)c1F | 0 | 0 | 0 | 0 | 0
CCCCCC(=O)OC(CN1CCCCC1)CN1CCCC1=O (stereo not drawn) | - | - | 0 | - | -
COc1ccc2c(c1)sc1nc(-c3ccccc3)cn12 | 0 | 19.5 | 0 | 0 | 0
O=c1c2ccccc2cnn1-c1ccc(Cl)cc1 | 0 | 0 | 0 | 0 | 0
COc1cccc(-c2cc(C(=O)Nc3cc(OC)c(OC)c(OC)c3)no2)c1 | 0 | 16.9 | 0 | 0 | 0
COc1ccc(NC(=O)c2cnc(C)cn2)c2ncccc12 | 49 | 2.8 | 0 | 27 | 0
O=C(Oc1ccc2c(c1)OCO2)c1cc2c(s1)CCC2 | 0 | 0 | 2.6 | 0 | 2.1
Cc1cc(C)cc(NC(=O)N2CCCC2C(=O)Nc2ccc(-n3cnnn3)cc2)c1 (stereo not drawn) | - | - | 0 | - | 0
O=C(NO)C1CC2C=CC1C2 (stereo not drawn) | - | - | 0 | - | 0
